# NALP1 yeast inh: inhibitors of NALP1 inflammasome in yeast. inhibition, % at 10 µM. S. cerevisiae NALP1/ASC/caspase-1 growth, X-gal OD620, 72 h. actives 0.61% (n = 280,000); in the data active = inhibition mostly above about 24%, no sharp cut-off; inactive = mostly below about 32%
# MC4R antagonist: human MC4R antagonism in cAMP assay. actives 0.48% (n = 360,000). P32245. MC4R-expressing cells, MTII-stimulated cAMP, LANCE TR-FRET. inhibition, % at 6.5 µM. AID 540295;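 active = inhibition above its plate's cutoff, the mean of tested wells on that plate plus 3 SD, cut at about 29% in these data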;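 also: 0% = Melanotan II alone and 100% = Melanotan II plus saturating MCL0020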
# Target sequence (P32245 whole entry, looked up): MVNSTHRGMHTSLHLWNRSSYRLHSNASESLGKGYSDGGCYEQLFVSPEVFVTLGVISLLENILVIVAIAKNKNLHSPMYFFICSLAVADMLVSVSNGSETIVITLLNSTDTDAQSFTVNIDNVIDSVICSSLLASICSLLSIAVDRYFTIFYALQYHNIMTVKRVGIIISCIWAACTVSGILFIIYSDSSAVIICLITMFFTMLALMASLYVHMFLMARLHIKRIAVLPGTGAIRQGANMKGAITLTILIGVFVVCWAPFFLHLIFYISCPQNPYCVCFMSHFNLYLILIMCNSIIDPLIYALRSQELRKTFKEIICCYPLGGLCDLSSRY
#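 System: U2OS-MC4R stable cell line; Technique: Eu-cAMP/anti-cAMP TR-FRET, emission 671 nm; Repeats: single well per compound; Also added: Melanotan II; Dosing: one concentration, 6.5 µM nominal; Schedule: 30-min compound, 1-h challenge, 1-h detection, room temperature.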
# Tb MetRS inh: Trypanosoma brucei MetRS inhibition; AID 624268; actives 0.4% (n = 360,000); inhibition, % at 11.9 µM; purified T. brucei MetRS, ATP depletion, Kinase-Glo luminescence;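 active = inhibition above a per-plate cutoff of the control wells' mean inhibition plus 3 SD, cut at about 5.5% in these data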;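 also: 0% = DMSO wells median and 100% = median of wells with control inhibitor compound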
#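 Material: parasite MetRS enzyme / Replication: singlicate, one well per compound / Signal: luminescence of leftover ATP / Schedule: 2 h aminoacylation at 25 °C after 15 min preincubation / Medium: HEPES-MgCl2-KCl buffer plus DTT, spermine, BSA, pyrophosphatase / Doses: 11.9 µM single point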
# MC4R barr agon: agonists of human melanocortin 4 receptor (MC4R) beta-arrestin. actives 0.98% (n = 360,000). P32245. activation, % at 8.9 µM. U2OS MC4R beta-arrestin complementation, luminescence; percent of melanotan II response, DMSO zero;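 active = activation above a per-plate cutoff, the mean activation of sample wells on that plate plus 3 SD, cut at about 8% in these data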
# A1 inh: inhibitors of the anti-apoptotic protein A1, read as caspase activation. actives 0.066% (n = 330,000). caspase activation, % (concentration not given with the values). MEF A1-2A-BIM cells, Caspase-Glo 3/7 luminescence, 3 h; percent of clofoctol response, vehicle zero;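 active = over half of replicate activation scores above 10%, or exactly half above 10 with the replicate mean above 10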
# NALP3 yeast inh: NALP3 inhibition in yeast. actives 0.39% (n = 330,000). inhibition, % at 10 µM. AID 2825. Yeast reconstituted NLRP3/ASC/caspase-1, beta-gal luminescence, 24 h;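 active = inhibition of 50% or more; inactive = inhibition below 50%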;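 also: plate controls were induced DMSO wells for no effect and uninduced yeast grown without galactose for full effect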
# An asterisk follows results filed as active; nt = not tested or not shown. Sampled rows, rich in hits. Any-hit rate of the full collection: about 2.5%.
SMILES,NALP1 yeast inh,MC4R antagonist,Tb MetRS inh,MC4R barr agon,A1 inh,NALP3 yeast inh
Cc1ccc(OCc2n[nH]c(=S)n2C2CCCCC2)cc1,12,16,-1,5,0,27
Cc1ccc(Cl)cc1Nc1nc(-c2sc(NC(=O)c3ccco3)nc2C)cs1,8,17,-1,0,0,16
O=C(CNC(=O)c1sc2ccccc2c1Cl)NCc1cccc(C(F)(F)F)c1,nt,7,0,9.4*,1,14
O=C(Nc1ccccc1Cl)c1cc(C2CCCN(C(=O)c3cccs3)C2)on1 (centres undefined),nt,7,0,3,nt,nt
O=C(NCCC1CCCCN1S(=O)(=O)c1ccccc1)C(=O)Nc1ccc(F)cc1F (centres undefined),nt,-1,-1,0,0,32
Cc1cc(C)c(S(=O)(=O)Nc2cc(SCC(=O)O)c(O)c3ccccc23)cc1C,49*,nt,nt,nt,1,nt
CCOC(=O)C1CCN(C(=O)COC(=O)c2ccc(Br)o2)CC1,19,10,0,2,0,16
COc1ccc(-n2cc(CNCCc3cnc[nH]3)c(-c3cccc(F)c3)n2)cc1,27*,-2,-1,1,-2,16
CCOc1ccccc1OCCC(=O)N1CCN(S(=O)(=O)c2ccccc2[N+](=O)[O-])CC1,nt,6,0,-1,21*,7
CCOc1cc(C)c(S(=O)(=O)Nc2ccc(F)cc2)cc1C,22,20,1,16*,0,5
Cc1ccc(CN2C(=O)CCSc3ccc(Cl)cc32)cc1,36*,18,0,2,2,11
CCN1CCN(c2ccc(NC(=O)c3cccc(OCc4ccccc4)c3)cc2)CC1,45,3,-1,6,0,38
O=C(NCCN1CCC(n2c(=O)[nH]c3ccccc32)CC1)c1ccc(Cl)cc1Cl,nt,nt,0,nt,nt,nt
CCCn1c(Nc2nc3ccccc3n2C)nc2ccccc21,30*,17,-1,4,0,9
CN(C)c1ccc(-c2ccnc3c2CC(C)(C(=O)NCCc2ccccc2)O3)cc1 (centres undefined),nt,2,0,0,nt,nt
CCSc1oc(-c2ccccc2)nc1S(=O)(=O)c1ccccc1,9,13,-1,1,1,22
Cc1csc(NC(=O)c2ccc(COc3ccccc3)o2)n1,43*,0,0,0,-2,31
O=C(CSc1ccccc1)Nc1ccc(-c2nc3ccccc3[nH]2)cc1,38,13,3,11*,0,-6
Cc1ccc(-c2nsc(SCC(=O)NCc3ccc4c(c3)OCO4)n2)cc1,22,5,0,0,0,10
Cc1cc(C)c2c(=O)cc(C(F)F)oc2c1,-18,-1,0,-2,1,9
O=c1[nH]c2ccccc2nc1C(F)(F)F,37*,-6,0,-1,2,7
CSc1nnc(-c2ccc(NC(=O)CCc3ccccc3)cc2)n1C,nt,3,0,-1,0,2
Nc1nonc1-n1nnc(C(=O)N/N=C/c2ccccc2)c1CSc1ccc(Cl)cc1,16,1,0,9.1*,1,-10
c1ccc2c(Nc3ccc4c(c3)OCCO4)c3c(nc2c1)CCCC3,29*,13,0,0,0,7
CSc1nn(-c2ccc(C(=O)OC(C(=O)NC(N)=O)C(C)C)cc2)c(=S)s1 (centres undefined),38*,5,0,8,1,14
CN1CCN([C@@H]2CS(=O)(=O)N[C@H]2COCc2ccccc2)CC1,nt,nt,-1,nt,nt,nt
COc1ccc(C(=O)N2CCCC(Nc3ccc(F)cc3)C2)c(OC)c1 (centres undefined),30*,8,0,-2,1,14
CC(CN(C)Cc1ccccc1)OC(=O)C1COc2ccccc2O1 (centres undefined),0,7,0,1,0,10
CCOc1ccc(Nc2nc3ccccc3n3nnnc23)cc1,42*,-2,0,5,0,32
O=[N+]([O-])/C=C/c1cn(Cc2ccccc2)c2ccccc12,14,0,-1,1,0,-2
